Test results: article PMC2200097 (The Journal of Cell Biology, 1993)

What was measured:
[1] = target: fibronectin (Homo sapiens, UniProt P02751); format: binding; conditions: for IC50 for competition of [125I]fibronectin binding to peptide GGWSHW: irrelevant proteins as inhibitors; for Inhibition of fibronectin binding to immobilized peptide GGWSHW, in words: soluble peptide or protein as inhibitor
Summary of the method: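 Wells were incubated 2 h at 25°C with [¹²⁵I]human plasma fibronectin (0.2 μg/ml final per methods; 0.5 μg/ml per legends) plus serial dilutions of soluble inhibitors. Wells were washed three times with DPBS, cut out and counted. Duplicates; percent of specific binding without inhibitor.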

[2] = system: melanoma cells; conditions: murine lung colonization assay; ref Tuszynski et al., 1992; cited from earlier work
[3] = target: peptide GGWSHW (Homo sapiens, UniProt P07996); format: binding; conditions: detection with antibody 191; wells coated with 50 μg/ml GGWSHW
Summary of the method: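 Peptide GGWSHW (50 μg/ml) was coated on microtiter wells and blocked with 1% BSA. Wells were incubated with graded concentrations of unlabeled intact fibronectin, the 30-kD proteolytic gelatin-binding domain or the 120-kD proteolytic cell-binding fragment. After washing, bound protein was detected sequentially with 5 μg/ml monoclonal antibody 191 and ¹²⁵I-goat anti-IgG, then counted. Values are mean ± SD of duplicates.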

[4] = target: human plasma fibronectin (human); experiment: radioligand binding
[5] = target: human plasma fibronectin (Homo sapiens, UniProt P02751); experiment: Direct binding of [125I]fibronectin to immobilized peptides; conditions: solid phase assay, labeled fibronectin
human plasma fibronectin, sequence (P02751 306-608 limits assumed): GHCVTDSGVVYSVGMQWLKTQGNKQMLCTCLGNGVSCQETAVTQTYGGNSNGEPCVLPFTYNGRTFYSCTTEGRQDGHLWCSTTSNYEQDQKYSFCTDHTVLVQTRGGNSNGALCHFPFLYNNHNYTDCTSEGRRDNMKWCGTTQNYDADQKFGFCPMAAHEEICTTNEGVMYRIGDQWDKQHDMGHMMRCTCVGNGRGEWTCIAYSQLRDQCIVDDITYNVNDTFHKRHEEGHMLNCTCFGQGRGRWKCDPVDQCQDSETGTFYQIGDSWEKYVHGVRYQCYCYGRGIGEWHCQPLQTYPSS

[6] = target: peptide 300 (GGWSHW) (human); experiment: radioligand binding
[7] = target: peptide 300 (GGWSHW) (human)

fibronectin, sequence (P02751 306-608 limits assumed): as above

Question: With “fetuin: irrelevant control protein [reference compound]” as the molecule, how does the “IC50 for competition of [125I]fibronectin binding to peptide GGWSHW” value (“IC50 for competition” below) [1] read?
Answer: > 200 µg/mL

Question: With CSVTCG as the molecule, how does the “Inhibition of metastasis of melanoma cells, in words” value [2] read?
Answer: inhibit

Question: For “transferrin: irrelevant control protein [reference compound]”, which “IC50 for competition” value [1] is on record?
Answer: > 200 µg/mL

Question: Which “Inhibition of metastasis of melanoma cells, in words” value [2] does the source give for CSTSCG here?
Answer: inhibit

Question: For fibronectin, which “Half saturation of binding to immobilized peptide GGWSHW” value [3] is on record?
Answer: 0.7 µg/mL

Question: And the “Inhibition of fibronectin binding to immobilized peptide GGWSHW, in words” value [1]?
Answer: competed

Question: Which IC50 [4] does the source give for peptide 340 (AAWSHW) here?
Answer: > 300 µM

Question: For GGWGPW [compound 318], which “Fibronectin binding to immobilized peptide, in words” value [5] is on record?
Answer: inactive

Question: Which fold less active as inhibitor than the 33-kD fragment [6] does the source give for “40-kD recombinant fragment of fibronectin with the same amino terminus as the 28-kD fragment (domain or fragment)” here?
Answer: 10 fold

Question: With “30-kD proteolytic gelatin-binding domain of fibronectin (domain or fragment)” as the molecule, how does the half saturation [7] read?
Answer: 15 µg/mL

Question: Which “Fibronectin binding to immobilized peptide, in words” value [5] does the source give for DGWSPW (DGWCSPW) [compound 317] here?
Answer: inactive

Question: With “thrombospondin: human platelet thrombospondin, extracellular matrix glycoprotein” as the molecule, how does the “Inhibition of fibronectin binding to immobilized peptide GGWSHW, in words” value [1] read?
Answer: competed

B1: ovalbumin: irrelevant control protein (protein)
chain: MGSIGAASMEFCFDVFKELKVHHANENIFYCPIAIMSALAMVYLGAKDSTRTQINKVVRFDKLPGFGDSIEAQCGTSVNVHSSLRDILNQITKPNDVYSFSLASRLYAEERYPILPEYLQCVKELYRGGLEPINFQTAADQARELINSWVESQTNGIIRNVLQPSSVDSQTAMVLVNAIVFKGLWEKAFKDEDTQAMPFRVTEQESKPVQMMYQIGLFRVASMASEKMKILELPFASGTMSMLVLLPDEVSGLEQLESIINFEKLTEWTSSNVMEERKIKVYLPRMKMEEKYNLTSVLMAMGITDVFSSSANLSGISSAESLKISQAVHAAHAEINEAGREVVGSAEAGVDAASVSEEFRADHPFLFCIKHIATNAVLFFGRCVSP
Question: Which “IC50 for competition” value [1] does the source give for B1 here?
Answer: > 200 µg/mL

Question: With GGWSHWSPWSS [peptide 256 (…)] as the molecule, how does the IC50 [4] read?
Answer: > 300 µM
